We go through eight compounds from ChEMBL document CHEMBL4049407, “Positional Scanning Identifies the Molecular Determinants of a High Affinity Multi-Leucine Inhibitor for Furin and PACE4” (J Med Chem, 2017).

The term Ki denotes the equilibrium dissociation constant of an inhibitor or competing ligand from its target. One may read the IC50 as the concentration needed to halve the response being measured.

Assay [1] deals with T1, Proprotein convertase subtilisin/kexin type 6 (Homo sapiens, UniProt P29122).
T1 sequence (P29122 whole entry): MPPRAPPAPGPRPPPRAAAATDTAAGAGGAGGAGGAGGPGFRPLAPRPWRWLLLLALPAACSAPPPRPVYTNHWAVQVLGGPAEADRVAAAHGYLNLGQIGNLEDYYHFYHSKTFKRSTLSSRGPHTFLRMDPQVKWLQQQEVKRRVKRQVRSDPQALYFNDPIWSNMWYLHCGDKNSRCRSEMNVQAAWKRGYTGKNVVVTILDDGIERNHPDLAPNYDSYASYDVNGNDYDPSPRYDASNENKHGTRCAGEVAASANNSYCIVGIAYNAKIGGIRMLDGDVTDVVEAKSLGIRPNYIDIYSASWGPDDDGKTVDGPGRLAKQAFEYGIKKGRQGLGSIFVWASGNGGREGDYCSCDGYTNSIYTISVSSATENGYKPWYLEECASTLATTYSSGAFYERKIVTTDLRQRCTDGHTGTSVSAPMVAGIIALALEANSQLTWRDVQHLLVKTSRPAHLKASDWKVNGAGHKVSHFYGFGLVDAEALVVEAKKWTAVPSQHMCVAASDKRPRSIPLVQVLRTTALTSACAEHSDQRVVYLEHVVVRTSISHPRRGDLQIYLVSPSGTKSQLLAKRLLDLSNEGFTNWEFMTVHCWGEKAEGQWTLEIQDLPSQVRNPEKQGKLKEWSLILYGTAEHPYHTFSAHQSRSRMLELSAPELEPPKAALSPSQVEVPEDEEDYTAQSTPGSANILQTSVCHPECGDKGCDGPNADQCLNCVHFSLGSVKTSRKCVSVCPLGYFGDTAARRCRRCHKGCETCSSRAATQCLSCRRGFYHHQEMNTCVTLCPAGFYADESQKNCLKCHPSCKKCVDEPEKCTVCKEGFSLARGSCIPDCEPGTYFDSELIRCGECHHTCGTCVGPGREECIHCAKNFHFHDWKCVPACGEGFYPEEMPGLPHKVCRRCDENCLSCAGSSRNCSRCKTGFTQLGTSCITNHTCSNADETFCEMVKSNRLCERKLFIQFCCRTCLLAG
In words: Inhibition of recombinant human PACE4 expressed in drosophila S2 cells using pyrGlu-Arg-Thr-Lys-Arg-7-amido-4-methylcoumarin as substrate after 60 mins by spectrofluorometry method. Type of assay: cell-based. The method in brief: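 Human recombinant purified PACE4 at 2 units/100 µL (20.18 nM), in 20 mM BisTris pH 6.5, 1 mM CaCl2, 1.8 mg/mL BSA. Substrate 100 µM, KM 4.035 µM. Inhibitor 1 nM to 10 µM; 60 min at 37°C. Fluorescence ex 370 / em 460 nm. Ki by Morrison tight-binding equation; three independent experiments, mean ± SD.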

The target in assay [2] is Furin (Homo sapiens, UniProt P09958). Description: Inhibition of recombinant human furin expressed in drosophila S2 cells using pyrGlu-Arg-Thr-Lys-Arg-7-amido-4-methylcoumarin as substrate after 60 mins by spectrofluorometry method. Type of assay: cell-based. The method in brief:
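Human recombinant purified furin at 2 units/100 µL (0.54 nM), in 100 mM HEPES pH 7.5, 1 mM CaCl2, 1 mM β-mercaptoethanol, 1.8 mg/mL BSA. His-containing peptides run instead in 20 mM BisTris pH 6.5 with the same additives. Substrate 100 µM, KM 5.04 µM. Inhibitor 1 nM to 10 µM; 60 min at 37°C. Fluorescence ex 370 / em 460 nm. Ki by Morrison equation; triplicate experiments, mean ± SD.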

The species entered for assay [3] is Homo sapiens. Description: Selectivity index, ratio of Ki for recombinant human furin expressed in drosophila S2 cells to Ki for recombinant human PACE4 expressed in drosophila S2 cells. Type of assay: cell-based. The method in brief:
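Ratio Ki(furin)/Ki(PACE4). […] PACE4 buffer was BisTris pH 6.5; furin buffer was HEPES pH 7.5, or BisTris pH 6.5 for His peptides. Ki fitted by Morrison equation from three independent experiments.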

Assay [4] has as its system DU-145. In words: Antiproliferative activity against human DU145 cells assessed as reduction in metabolic activity after 72 hrs by MTT assay. Type of assay: functional, cell-based. Conditions: DU-145, 72 h. The method in brief: (§1)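 Cells kept at 37°C, 5% CO2 in RPMI 1640 (DU145 with 5% FBS, 1500 cells/well; LNCaP with 10% FBS, 2500 cells/well) on poly-L-lysine coated plates. Peptides added 24 h after plating in fresh serum medium at 0, 1, 10, 25, 50, 75, 100, 250 µM for 72 h. MTT 1 mg/mL final for 4 h; formazan dissolved in 2-propanol HCl. Signal normalised to water vehicle; IC50 from dose-response curves.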
In general terms: Tetrazolium dyes change colour on reduction, which living cells bring about.

Assay [5] has as its system LNCaP. In words: Antiproliferative activity against human LNCAP cells assessed as reduction in metabolic activity after 72 hrs by MTT assay. The format is functional, cell-based. The method in brief:
as §1

For assay [6], the system named is DU-145. Description: Antiproliferative activity against human DU145 cells assessed as reduction in metabolic activity at 25 to 100 uM after 72 hrs by MTT assay. The format is functional, cell-based. The essentials:
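First-pass MTT screen of each library peptide on DU145 cells (RPMI 1640, 5% FBS, 1500 cells/well, poly-L-lysine plates). Peptides added 24 h after seeding at 25, 50 and 100 µM in fresh serum medium for 72 h. MTT 1 mg/mL for 4 h; 2-propanol HCl solubilisation. Activity normalised to water vehicle. Mean ± SEM of at least two independent experiments.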

Structures are written as SMILES. Calls of active or inactive are those of the source. No rule for the calls is given here. Peptide text beside a SMILES is read from it. * marks the point of attachment. NH(4-amidinobenzyl) = N=C(N)c1ccc(CN*)cc1

Chain of Furin (P09958 whole entry): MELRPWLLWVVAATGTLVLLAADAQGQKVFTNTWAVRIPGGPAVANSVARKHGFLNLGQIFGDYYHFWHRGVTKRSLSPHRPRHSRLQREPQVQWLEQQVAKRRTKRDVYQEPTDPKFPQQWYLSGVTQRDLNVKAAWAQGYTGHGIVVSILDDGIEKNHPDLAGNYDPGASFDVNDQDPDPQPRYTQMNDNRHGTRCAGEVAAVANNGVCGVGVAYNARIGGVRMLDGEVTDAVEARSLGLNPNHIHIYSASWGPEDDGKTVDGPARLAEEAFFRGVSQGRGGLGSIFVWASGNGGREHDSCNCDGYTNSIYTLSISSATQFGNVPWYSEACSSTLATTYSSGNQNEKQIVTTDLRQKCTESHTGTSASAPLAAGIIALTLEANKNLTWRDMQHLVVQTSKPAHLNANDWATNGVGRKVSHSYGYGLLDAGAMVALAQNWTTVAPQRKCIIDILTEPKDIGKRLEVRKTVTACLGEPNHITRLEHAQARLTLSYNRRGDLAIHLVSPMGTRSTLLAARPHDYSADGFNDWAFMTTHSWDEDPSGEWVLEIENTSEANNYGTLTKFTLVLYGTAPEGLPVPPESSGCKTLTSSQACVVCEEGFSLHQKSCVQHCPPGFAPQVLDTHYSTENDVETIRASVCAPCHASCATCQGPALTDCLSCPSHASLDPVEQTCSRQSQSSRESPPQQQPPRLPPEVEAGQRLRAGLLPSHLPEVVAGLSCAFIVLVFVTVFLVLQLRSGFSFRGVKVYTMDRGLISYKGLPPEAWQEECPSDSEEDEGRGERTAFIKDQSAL

With `CC[C@H](C)[C@H](NC(=O)[C@H](CC(C)C)NC(=O)[C@@H](CC(C)C)NC(C)=O)C(=O)N[C@H](C(=O)N[C@@H](CCCNC(=N)N)C(=O)N[C@H](C(=O)N[C@@H](CCCCN)C(=O)NCc1ccc(C(=N)N)cc1)C(C)C)[C@@H](C)CC`, the Ki in assay [1] came to 14 nM; in assay [2], 11.7 nM. Also, the Ratio Ki in assay [3] stood at 0.8. For the same compound, the IC50 was 37 µM in assay [4] and 60 µM in assay [5].

For `CC[C@H](C)[C@H](NC(=O)[C@H](CC(C)C)NC(C)=O)C(=O)N[C@@H](CC(C)C)C(=O)N[C@@H](CC(C)C)C(=O)N[C@@H](CCCNC(=N)N)C(=O)N[C@H](C(=O)N[C@@H](CCCCN)C(=O)NCc1ccc(C(=N)N)cc1)C(C)C` (Ac-LILLRVK-{NH(4-amidinobenzyl)}), the results for the Ki in assay [1] and in assay [2] were 2.5 nM and 2 nM, respectively. For the same compound, the Ratio Ki in assay [3] was 0.8. Also, the IC50 was determined as 31 µM in assay [4] and 40 µM in assay [5].

`CC(=O)N[C@@H](CC(C)C)C(=O)N[C@@H](CO)C(=O)N[C@@H](CC(C)C)C(=O)N[C@@H](CC(C)C)C(=O)N[C@@H](CCCNC(=N)N)C(=O)N[C@H](C(=O)N[C@@H](CCCCN)C(=O)NCc1ccc(C(=N)N)cc1)C(C)C` (Ac-LSLLRVK-{NH(4-amidinobenzyl)}): the Ki in assay [1] worked out at 2 nM; in assay [2], 2.6 nM. Besides, the Ratio Ki in assay [3] worked out at 1.3. In addition, in assay [6], the result was inactive.

Consider `CC(=O)N[C@@H](CC(C)C)C(=O)N[C@@H](Cc1ccc(O)cc1)C(=O)N[C@@H](CC(C)C)C(=O)N[C@@H](CC(C)C)C(=O)N[C@@H](CCCNC(=N)N)C(=O)N[C@H](C(=O)N[C@@H](CCCCN)C(=O)NCc1ccc(C(=N)N)cc1)C(C)C` (Ac-LYLLRVK-{NH(4-amidinobenzyl)}), for which the Ki in assay [1] worked out at 4 nM; in assay [2], 3 nM. For the same compound, the Ratio Ki in assay [3] worked out at 0.8. Further, in assay [6], the outcome was inactive.

For the compound `CC(=O)N[C@@H](CC(C)C)C(=O)N[C@@H](CC(C)C)C(=O)N[C@H](C(=O)N[C@@H](CC(C)C)C(=O)N[C@@H](CCCNC(=N)N)C(=O)N[C@H](C(=O)N[C@@H](CCCCN)C(=O)NCc1ccc(C(=N)N)cc1)C(C)C)C(C)C` (Ac-LLVLRVK-{NH(4-amidinobenzyl)}), the Ki in assay [1] is 4 nM; in assay [2] it was 3 nM. Also, the Ratio Ki in assay [3] came to 0.8. In addition, in assay [6], the outcome was inactive.

Regarding `CC(=O)N[C@@H](CC(C)C)C(=O)N[C@@H](CC(C)C)C(=O)N[C@@H](CCCCN)C(=O)N[C@@H](CC(C)C)C(=O)N[C@@H](CCCNC(=N)N)C(=O)N[C@H](C(=O)N[C@@H](CCCCN)C(=O)NCc1ccc(C(=N)N)cc1)C(C)C` (Ac-LLKLRVK-{NH(4-amidinobenzyl)}), the Ki came to 2.2 nM in assay [1] and 4 nM in assay [2]. The Ratio Ki in assay [3] was 1.8. Moreover, in assay [6], the outcome was inactive.

Regarding `CC(=O)N[C@@H](CC(C)C)C(=O)N[C@@H](CC(C)C)C(=O)N[C@@H](CC(C)C)C(=O)N[C@@H](CO)C(=O)N[C@@H](CCCNC(=N)N)C(=O)N[C@H](C(=O)N[C@@H](CCCCN)C(=O)NCc1ccc(C(=N)N)cc1)C(C)C` (Ac-LLLSRVK-{NH(4-amidinobenzyl)}), the Ki is 2 nM in assay [1] and 4 nM in assay [2]. For the same compound, the Ratio Ki in assay [3] is 2. Besides, in assay [6], the result was inactive.

With `CC(=O)N[C@@H](CC(C)C)C(=O)N1CCC[C@H]1C(=O)N[C@@H](CC(C)C)C(=O)N[C@@H](CC(C)C)C(=O)N[C@@H](CCCNC(=N)N)C(=O)N[C@H](C(=O)N[C@@H](CCCCN)C(=O)NCc1ccc(C(=N)N)cc1)C(C)C` (Ac-LPLLRVK-{NH(4-amidinobenzyl)}), the figures for the Ki in assay [1] and in assay [2] were 1 nM and 1.5 nM, respectively. Also, in assay [3], the Ratio Ki came to 1.5. Further, in assay [6], the result was inactive.
